Active and inactive are the calls of the source. The rule behind the calls is not given here.

The values that follow come from ChEMBL document CHEMBL3588761, “Design, synthesis and characterization of dual inhibitors against new targets FabG4 and HtdX of Mycobacterium tuberculosis” (Eur J Med Chem, 2015).

The nature of series [1]: Inhibition of Mycobacterium tuberculosis FabG4 assessed as reduction in NADH to NAD+ conversion using acetoacetyl-CoA substrate by UV-visible spectrophotometry. A digest of the protocol:
(§1)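 50 mM HEPES pH 7.4 at 25 °C with 1 µM FabG4, 0.2 mM β-NADH, 0.5 mM acetoacetyl-CoA and 5% methanol. Started with substrate; A340 decrease read every 2 min. IC50 taken graphically from dose-response plots. Mode found by varying NADH at three inhibitor levels, using Lineweaver-Burk plots.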

A short description of series [2]: Inhibition of Mycobacterium tuberculosis HtdX using crotonoyl-CoA substrate by UV-visible spectrophotometry. A digest of the protocol: (§2)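 50 mM HEPES pH 7.5 with 100 mM NaCl at 25 °C, containing 100 nM HtdX, 10 µM crotonoyl-CoA and 5% methanol. Started with substrate; A263 decrease read every 2 min. IC50 taken graphically from dose-response plots. Mode found by varying crotonoyl-CoA at three inhibitor levels, using Lineweaver-Burk plots.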

The subject of series [3] is Mycobacterium tuberculosis. Put plainly: Induction of changes in secondary structure of Mycobacterium tuberculosis HtdX assessed as unordered level at 50 uM by CD spectroscopy (reference value: 35.2%).
Series [4] has as its system Mycobacterium tuberculosis. Put plainly: Induction of changes in secondary structure of Mycobacterium tuberculosis HtdX assessed as beta-sheet level at 50 uM by CD spectroscopy (reference value: 40.1%).
In series [5] the test system is Mycobacterium tuberculosis. Put plainly: Binding affinity to Mycobacterium tuberculosis HtdX assessed as binding constant at 25 degC by isothermal titration calorimetry. The method in brief: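 HtdX at 10 µM in 50 mM HEPES pH 7.5 with 100 mM NaCl in the cell, titrated at 25 °C with 500 µM ligand in 5% methanol-buffer (0.4 µL then 19 × 2 µL). Buffer-ligand reference subtracted. Isotherm fitted to a one-site model.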
On the technique in general: Isothermal titration calorimetry measures the heat released or taken up as one component is titrated into another.

For series [6], the system named is Mycobacterium tuberculosis. Put plainly: Induction of changes in secondary structure of Mycobacterium tuberculosis HtdX assessed as turns level at 50 uM by CD spectroscopy (reference value: 12.6%).
Series [7] has as its system Mycolicibacterium smegmatis. Put plainly: Antimycobacterial activity against Mycobacterium smegmatis str. MC2 155 assessed as inhibition of microbial growth incubated for 24 hrs by REMA method. The series is classed as functional. As to conditions: str. MC2 155, 24 h. The method in brief: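 M. smegmatis mc2155 grown in 7H9 broth with 0.2% glycerol and 0.05% Tween 80 at 37 °C, 120 rpm, to mid-log (OD595 ~0.5). Diluted to OD595 0.0005 and exposed to drug for 24 h at 37 °C. Then 0.02% resazurin added for 40 min. MIC is the lowest concentration preventing the blue-to-pink change. Two repeats, averaged.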

The test system of series [8] is Mycobacterium tuberculosis. Put plainly: Induction of changes in secondary structure of Mycobacterium tuberculosis HtdX assessed as helix level at 50 uM by CD spectroscopy (reference value: 12.2%).
Series [9] relates to Mycobacterium tuberculosis. Kind of series: Competitive inhibition of Mycobacterium tuberculosis HtdX using varying crotonoyl-CoA substrate by UV-visible spectrophotometry. A digest of the protocol:
as §2

In series [10] the test system is Mycobacterium tuberculosis. Put plainly: Binding affinity to Mycobacterium tuberculosis FabG4 assessed as second binding constant at 25 degC by isothermal titration calorimetry. A digest of the protocol:
(§3)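 FabG4 at 4.5 µM in 50 mM HEPES pH 7.4 in the cell, titrated at 25 °C with 500 µM ligand in 5% methanol-buffer (0.4 µL then 19 × 2 µL, 120 s spacing). Buffer-ligand reference titration subtracted. Two sequential binding events, per monomer of the homodimer.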

Series [11] deals with Mycobacterium tuberculosis. Kind of series: Induction of changes in secondary structure of Mycobacterium tuberculosis FabG4 assessed as turns level at 50 uM by CD spectroscopy (reference value: 34.6%).
The test system of series [12] is Mycobacterium tuberculosis. Kind of series: Competitive inhibition of Mycobacterium tuberculosis FabG4 assessed as reduction in NADH to NAD+ conversion using acetoacetyl-CoA substrate and varying NADH levels by UV-visible spectrophotometry. A digest of the protocol:
as §1

The subject of series [13] is Mycobacterium tuberculosis. Put plainly: Induction of changes in secondary structure of Mycobacterium tuberculosis FabG4 assessed as unordered level at 50 uM by CD spectroscopy (reference value: 33.5%).
Series [14] in a line: Drug metabolism in culture media assessed as isoniazid release in presence of Mycobacterium smegmatis str. MC2 155 incubated for 24 hrs by HPLC method. The series is classed as physicochemical. A digest of the protocol:
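Compound incubated in culture medium with M. smegmatis for 24 h. Culture then lyophilised, redissolved and run on HPLC (100% methanol eluent, 1.2 mL/min), checking for an isoniazid peak.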

In series [15] the test system is Mycolicibacterium smegmatis. Kind of series: Inhibition of biofilm formation of Mycobacterium smegmatis str. MC2 155 at 20 ug/ml incubated at 37 degC without shaking for 4 weeks. The series is classed as functional. Conditions: str. MC2 155, 672 h. A digest of the protocol: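 M. smegmatis mc2155 planktonic culture inoculated at 1% into Sauton's minimal medium without Tween-80. Inhibitor at 5, 10, 20, 50 and 100 µg/mL, with a no-inhibitor control. Plates sealed and held static at 37 °C for 4 weeks; biofilm formation assessed visually.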

Series [16] concerns Mycobacterium tuberculosis. Put plainly: Induction of changes in secondary structure of Mycobacterium tuberculosis FabG4 assessed as beta-sheet level at 50 uM by CD spectroscopy (reference value: 6%).
In series [17] the test system is Mycobacterium tuberculosis. Put plainly: Binding affinity to Mycobacterium tuberculosis FabG4 assessed as first binding constant at 25 degC by isothermal titration calorimetry. The method in brief: as §3
Series [18] relates to Mycobacterium tuberculosis. Put plainly: Induction of changes in secondary structure of Mycobacterium tuberculosis FabG4 assessed as helix level at 50 uM by CD spectroscopy (reference value: 25.9%).

Turning to `O=C1[C@@H](CO)[C@H](c2ccncc2)N1c1ccccc1` (relative stereo), the values for the IC50 in [1] (read-out: IC50) and in series [2] were 666 µM and “Not Active”, respectively.
With `O=C(NNC(=O)[C@@H]1C(=O)N(c2ccccc2)[C@H]1c1cccs1)c1ccncc1` (relative stereo), the Activity worked out at 35.7% in series [3], 50.6% in [4], 2.6% in series [6] and 11.1% in series [8]. The K in [5] came to 4.21 ×10⁵ /M. In addition, the MIC (commonly the least concentration at which growth counts as inhibited) in [7] worked out at 20 µg/mL. The inhibition (as a rule, the drop in the measured response relative to a control, in per cent) in series [9] is “Active”. For the same compound, the IC50 – broadly, the concentration that inhibits the measured activity by half – was determined as 26.1 µM in series [1] (read-out: IC50) and 10.3 µM in series [2] (read-out: IC50).
Consider `NNC(=O)c1ccncc1` [ISONIAZID], for which the MIC in series [7] was 10 µg/mL.
Consider `O=C(NNC(=O)[C@@H]1C(=O)N(c2ccccc2)[C@H]1c1ccncc1)c1ccncc1` (relative stereo), for which the K worked out at 1.15 ×10³ /M in series [10] and 2.98 ×10⁵ /M in series [17]. The Activity in [11] was found to be 29.8%; in series [13], 34.4%; in [16], 5.7%; in [18] it was 30%. Further, in [12], the inhibition entry is “Active”. Further, the Drug metabolism entry in series [14] was “metabolite_notdetected”. This compound also returned an inhibition at 20 µg/mL in series [15] of 100%. For the same compound, the MIC in series [7] came out at 15 µg/mL. Further, the figures for the IC50 in series [1] (read-out: IC50) and in series [2] (read-out: IC50) were 15.2 µM and 22.3 µM, respectively.
In the case of `O=C(O)[C@@H]1C(=O)N(c2ccccc2)[C@H]1c1ccco1` (relative stereo), the IC50 entry in series [1] and in [2] was “Not Active” each time.
Turning to `O=C(NNC(=O)[C@@H]1C(=O)N(c2ccccc2)[C@H]1c1ccco1)c1ccncc1` (relative stereo), the MIC in series [7] worked out at 15 µg/mL. The IC50 in series [1] (read-out: IC50) was 27.6 µM; in [2] (read-out: IC50) it was 17.6 µM.
As to `O=C(NNC(=O)[C@@H]1C(=O)N(c2ccccc2)[C@H]1c1ccncc1)c1ccccc1` (relative stereo), the 50% inhibitory concentration (IC50) in series [1] (read-out: IC50) was 39.9 µM; in series [2] it was “Not Active”.
`O=C(O)[C@@H]1C(=O)N(c2ccccc2)[C@H]1c1cccs1` (relative stereo): the IC50 entry in [1] and in series [2] was “Not Active” each time.
With `O=C(O)[C@@H]1C(=O)N(c2ccccc2)[C@H]1c1ccncc1` (relative stereo), the IC50 is 64.3 µM in series [1] (read-out: IC50) and “Not Active” in [2].
